Data taken from ChEMBL document CHEMBL5096186, “Design, Synthesis, and Biological Evaluation of Novel Pyrimido[4,5-b]indole Derivatives Against Gram-Negative Multidrug-Resistant Pathogens” (J Med Chem, 2021).
In brackets after ≈: the same amount, converted by molar mass.

Tests used:
Staphylococcus aureus = test: Antibacterial activity against methicillin-sensitive Staphylococcus aureus strains 15 1 to 4 assessed as reduction in bacterial growth incubated for 18 to 20 hrs by CLSI based microdilution method; format: functional; settings: time 18-20 hrs
Summary of the method: (§1)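 Broth microdilution per CLSI. Compounds dissolved in DMSO (levofloxacin and meropenem in water) as 64 μg/mL stock, then serial twofold dilutions in broth giving 64 to 0.008 μg/mL. […] Clinical isolates tested as several strains per group; racemic GP-1 served as positive control; values given as MIC ranges.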

[1] = system: Staphylococcus epidermidis; test: Antibacterial activity against methicillin-sensitive Staphylococcus epidermidis strains 15 1 to 4 assessed as reduction in bacterial growth incubated for 18 to 20 hrs by CLSI based microdilution method; format: functional; settings: time 18-20 hrs; summary of the method: as §1
Escherichia coli [2] = test: Antibacterial activity against ESBL-producing Escherichia coli ATCC 35218 strains 15 1 to 3 assessed as reduction in bacterial growth incubated for 18 to 20 hrs by CLSI based microdilution method; format: functional; settings: time 18-20 hrs
Summary of the method: (§2)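 CLSI broth microdilution. Compounds in DMSO (levofloxacin and meropenem in water), serial twofold dilutions in broth, 64 to 0.008 μg/mL. […] Results reported as MIC ranges across strains.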

Escherichia coli [3] = test: Antibacterial activity against Escherichia coli ATCC 35218 strains 15 1 to 3 assessed as reduction in bacterial growth incubated for 18 to 20 hrs by CLSI based microdilution method; format: functional; settings: time 18-20 hrs; summary of the method: as §2
Pseudomonas aeruginosa [4] = test: Antibacterial activity against multidrug resistant Pseudomonas aeruginosa strains 15 1 to 3 assessed as reduction in bacterial growth incubated for 18 to 20 hrs by CLSI based microdilution method; format: functional; settings: time 18-20 hrs; summary of the method: as §1
[5] = molecular target: hERG (KCNH2) potassium channel (Homo sapiens, UniProt Q12809); test: Inhibition of hERG potassium channel assessed as maximum inhibition rate at 40 uM at -80 mV holding potential incubated for 120 seconds by whole cell-automated voltage clamp analysis assay relative to control; format: toxicity; settings: time 120 sec
Chain of hERG (KCNH2) potassium channel (Q12809 whole entry): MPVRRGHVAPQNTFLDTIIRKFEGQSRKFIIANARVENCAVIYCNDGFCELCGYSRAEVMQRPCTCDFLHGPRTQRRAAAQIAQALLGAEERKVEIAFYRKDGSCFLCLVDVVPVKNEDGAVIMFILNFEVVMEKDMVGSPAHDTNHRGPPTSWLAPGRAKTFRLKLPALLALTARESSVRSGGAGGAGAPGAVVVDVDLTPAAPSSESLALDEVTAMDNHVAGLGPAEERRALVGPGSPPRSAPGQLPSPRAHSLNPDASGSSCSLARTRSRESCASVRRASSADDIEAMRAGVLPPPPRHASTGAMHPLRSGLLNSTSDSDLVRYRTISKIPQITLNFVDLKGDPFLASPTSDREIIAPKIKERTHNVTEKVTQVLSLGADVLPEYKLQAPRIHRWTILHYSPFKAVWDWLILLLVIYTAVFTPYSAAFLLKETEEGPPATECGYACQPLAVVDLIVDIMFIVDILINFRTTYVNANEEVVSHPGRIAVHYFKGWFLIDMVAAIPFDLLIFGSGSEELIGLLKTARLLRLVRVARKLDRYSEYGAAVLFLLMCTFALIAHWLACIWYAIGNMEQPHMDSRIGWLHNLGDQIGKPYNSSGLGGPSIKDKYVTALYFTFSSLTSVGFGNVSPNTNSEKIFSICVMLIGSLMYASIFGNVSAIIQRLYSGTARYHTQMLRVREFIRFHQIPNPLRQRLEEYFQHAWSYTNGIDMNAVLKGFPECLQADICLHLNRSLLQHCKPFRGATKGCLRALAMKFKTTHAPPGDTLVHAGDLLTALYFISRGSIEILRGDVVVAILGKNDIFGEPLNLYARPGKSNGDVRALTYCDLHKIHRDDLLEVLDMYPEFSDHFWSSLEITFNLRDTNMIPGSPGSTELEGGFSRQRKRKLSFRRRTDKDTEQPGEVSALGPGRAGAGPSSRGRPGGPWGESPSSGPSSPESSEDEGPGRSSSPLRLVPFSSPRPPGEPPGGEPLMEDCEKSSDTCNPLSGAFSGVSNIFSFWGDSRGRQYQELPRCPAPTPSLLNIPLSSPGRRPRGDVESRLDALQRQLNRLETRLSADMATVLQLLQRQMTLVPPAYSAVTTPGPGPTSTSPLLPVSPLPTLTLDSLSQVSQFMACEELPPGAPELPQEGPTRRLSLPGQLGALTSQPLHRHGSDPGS
Summary of the method: (§3)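 Automated whole-cell patch clamp, holding potential −80 mV. Voltage protocol applied every 20 s. Baseline set with external solution containing 0.1% DMSO and stabilised 3 min. Compound applied until steady state, at least 3 min, then washout. Maximum tested concentration 40 μM, or 3 μM for cisapride as positive control.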

[6] = molecular target: Voltage-gated inwardly rectifying potassium channel KCNH2 (Homo sapiens, UniProt Q12809); test: Inhibition of hERG potassium channel assessed as […] at -80 mV holding potential incubated for 120 seconds by whole cell-automated voltage clamp analysis assay; format: toxicity; summary of the method: as §3
Chain of Voltage-gated inwardly rectifying potassium channel KCNH2 (Q12809 whole entry): as above

Escherichia coli [7] = test: Antibacterial activity against ESBL-producing multidrug resistant Escherichia coli assessed as reduction in bacterial growth incubated for 18 to 20 hrs by CLSI based microdilution method; format: functional; settings: time 18-20 hrs; summary of the method: as §1
Escherichia coli [8] = test: Antibacterial activity against multidrug resistant wild type Escherichia coli ATCC BAA-2340 assessed as reduction in bacterial growth incubated for 18 to 20 hrs by CLSI based microdilution method; format: functional; settings: time 18-20 hrs; summary of the method: as §1
Escherichia coli [9] = test: Antibacterial activity against multidrug resistant wild type Escherichia coli NCTC 13353 assessed as reduction in bacterial growth incubated for 18 to 20 hrs by CLSI based microdilution method; format: functional; settings: time 18-20 hrs; summary of the method: as §1
Klebsiella pneumoniae [10] = test: Antibacterial activity against KPC2-producing multidrug resistant Klebsiella pneumoniae assessed as reduction in bacterial growth incubated for 18 to 20 hrs by CLSI based microdilution method; format: functional; settings: time 18-20 hrs; summary of the method: as §1
Klebsiella pneumoniae [11] = test: Antibacterial activity agains wild type Klebsiella pneumoniae ATCC BAA-1705 assessed as reduction in bacterial growth incubated for 18 to 20 hrs by CLSI based microdilution method; format: functional; settings: time 18-20 hrs; summary of the method: as §2
Klebsiella pneumoniae [12] = test: Antibacterial activity agains wild type Klebsiella pneumoniae ATCC BAA-2470 assessed as reduction in bacterial growth incubated for 18 to 20 hrs by CLSI based microdilution method; format: functional; settings: time 18-20 hrs; summary of the method: as §1
Acinetobacter baumannii [13] = test: Antibacterial activity agains OXA23-producing multidrug resistant Acinetobacter baumannii assessed as reduction in bacterial growth incubated for 18 to 20 hrs by CLSI based microdilution method; format: functional; settings: time 18-20 hrs; summary of the method: as §1
Acinetobacter baumannii [14] = test: Antibacterial activity against wild type Acinetobacter baumannii NCTC 13304 assessed as reduction in bacterial growth incubated for 18 to 20 hrs by CLSI based microdilution method; format: functional; settings: time 18-20 hrs; summary of the method: as §1
Pseudomonas aeruginosa [15] = test: Antibacterial activity against IMP4-producing multidrug resistant Pseudomonas aeruginosa assessed as reduction in bacterial growth incubated for 18 to 20 hrs by CLSI based microdilution method; format: functional; settings: time 18-20 hrs; summary of the method: as §1
Pseudomonas aeruginosa [16] = test: Antibacterial activity against wild type Pseudomonas aeruginosa ATCC 27853 assessed as reduction in bacterial growth incubated for 18 to 20 hrs by CLSI based microdilution method; format: functional; settings: time 18-20 hrs; summary of the method: as §2
[17] = Metabolic stability in rat liver microsome assessed as elimination half life at 0.1 uM in presence of NADPH incubated upto 60 mins by LC-MS/MS analysis; format: ADME; settings: liver microsomes, read-out: beta t1/2
Summary of the method: (§4)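 Compound at 0.1 μM final, in 0.01% DMSO with 0.005% BSA. Incubated with rat or human liver microsomes at 0.33 mg/mL in 0.1 M Tris-HCl, pH 7.4, with 5 mM MgCl₂ and 1 mM NADPH, at 37 °C. Samples at 0, 7, 17, 30 and 60 min quenched with cold methanol and analysed by LC-MS/MS. Half-life, Cl_int and MF% derived as previously described.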

[18] = Metabolic stability in human liver microsome assessed as elimination half life at 0.1 uM in presence of NADPH incubated upto 60 mins by LC-MS/MS analysis; format: ADME; settings: liver microsomes, read-out: beta t1/2; summary of the method: as §4
[19] = Metabolic stability in rat liver microsome assessed as intrinsic clearance at 0.1 uM in presence of NADPH incubated upto 60 mins by LC-MS/MS analysis; format: ADME; settings: microsomes, 1 h; summary of the method: as §4
[20] = Metabolic stability in human liver microsome assessed as intrinsic clearance at 0.1 uM in presence of NADPH incubated upto 60 mins by LC-MS/MS analysis; format: ADME; settings: microsomes, 1 h; summary of the method: as §4
[21] = Metabolic stability in rat liver microsome assessed as metabolic bioavailability at 0.1 uM in presence of NADPH incubated upto 60 mins by LC-MS/MS analysis; format: ADME; settings: liver microsomes; summary of the method: as §4
[22] = Metabolic stability in human liver microsome assessed as metabolic bioavailability at 0.1 uM in presence of NADPH incubated upto 60 mins by LC-MS/MS analysis; format: ADME; settings: liver microsomes; summary of the method: as §4
[23] = AUC (0 to infinity) in Sprague-Dawley rat at 4 mg/kg, iv measured upto 24 hrs by LC-MS/MS analysis; format: ADME, organism-based; parameters: time < 24 hrs, dose 4 mg/kg, route iv; settings: in vivo
Summary of the method: (§5)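 Male Sprague-Dawley rats, n = 3 per group, single intravenous dose. For 4 mg/kg: 180–280 g rats, vehicle 5% DMSO + 5% EtOH + 40% PEG300 + 50% saline, blood from the retrobulbar vein at 0.05–24 h. For 5 and 20 mg/kg: 180–300 g rats, vehicle 5% DMSO + 5% solutol + 90% saline, sampled at 0.083–24 h. Plasma quantified by LC/MS/MS. Parameters from mean plasma concentration by noncompartmental analysis; values are mean ± standard deviation.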

[24] = Elimination half life in Sprague-Dawley rat at 4 mg/kg, iv measured upto 24 hrs by LC-MS/MS analysis; format: ADME, organism-based; settings: in vivo, read-out: beta t1/2 (converted); summary of the method: as §5
[25] = MRT in Sprague-Dawley rat at 4 mg/kg, iv measured upto 24 hrs by LC-MS/MS analysis; format: ADME, organism-based; settings: in vivo; summary of the method: as §5
[26] = Clearance in Sprague-Dawley rat at 4 mg/kg, iv measured upto 24 hrs by LC-MS/MS analysis; format: ADME, organism-based; settings: in vivo; summary of the method: as §5
[27] = Volume of distribution at the steady state in Sprague-Dawley rat at 4 mg/kg, iv measured upto 24 hrs by LC-MS/MS analysis; format: ADME, organism-based; settings: in vivo, read-out: Vdss; summary of the method: as §5

Row | Structure (SMILES) | MIC (Staphylococcus aureus) | MIC [1] | MIC (Escherichia coli [2]) | MIC (Escherichia coli [3]) | MIC (Pseudomonas aeruginosa [4]) | inhibition at 2 min, 40 µM [5] | IC50 [6] | MIC (Escherichia coli [7]) | MIC (Escherichia coli [8]) | MIC (Escherichia coli [9]) | MIC (Klebsiella pneumoniae [10]) | MIC (Klebsiella pneumoniae [11]) | MIC (Klebsiella pneumoniae [12]) | MIC (Acinetobacter baumannii [13]) | MIC (Acinetobacter baumannii [14]) | MIC (Pseudomonas aeruginosa [15]) | MIC (Pseudomonas aeruginosa [16]) | half-life at 0.1 µM [17] | half-life at 0.1 µM [18] | CLH [19] | other results
1 | CNc1cc(F)cc2c1[nH]c1nc(Oc3cnc(C)nc3)nc(N3CC(=C(C)C(C)N)C3)c12 (racemic) | < 0.008 µg/mL | < 0.008 µg/mL | 0.5 µg/mL (≈ 1.11 µM) | 0.25 µg/mL (≈ 0.557 µM) | 1 µg/mL (≈ 2.23 µM) | 37% | > 40 µM | 0.5 µg/mL (≈ 1.11 µM) | 0.5 µg/mL (≈ 1.11 µM) | 0.25 µg/mL (≈ 0.557 µM) | 2 µg/mL (≈ 4.46 µM) | 8 µg/mL (≈ 17.8 µM) | 2 µg/mL (≈ 4.46 µM) | 0.25 µg/mL (≈ 0.557 µM) | 0.5 µg/mL (≈ 1.11 µM) | 4 µg/mL (≈ 8.92 µM) | 2 µg/mL (≈ 4.46 µM) | 0.278 h | 8.23 h | 126 mL/min/g | CLH [20]: 4.25 mL/min/g; Fh at 1 h, 0.1 µM [21]: 26.1%; Fh at 1 h, 0.1 µM [22]: 82.2%; AUC(0-inf) [23]: 1510 ng·h/mL; half-life [24]: 5.7 h; MRT [25]: 4.7 h; clearance [26]: 44.1 mL/min/kg; Vd [27]: 12.3 L/kg
2 | CCC(CN)=C1CN(c2nc(Oc3cnc(C(C)O)nc3)nc3[nH]c4c(NC)cc(F)cc4c23)C1 (stereo unspecified) | < 0.008 µg/mL | < 0.008 µg/mL | 0.5 µg/mL (≈ 1.04 µM) | 0.25 µg/mL (≈ 0.522 µM) | 16 µg/mL (≈ 33.4 µM) | 36% | > 40 µM | 0.5 µg/mL (≈ 1.04 µM) | 1 µg/mL (≈ 2.09 µM) | 0.5 µg/mL (≈ 1.04 µM) | 4 µg/mL (≈ 8.36 µM) | 8 µg/mL (≈ 16.7 µM) | 2 µg/mL (≈ 4.18 µM) | 0.5 µg/mL (≈ 1.04 µM) | 0.5 µg/mL (≈ 1.04 µM) | > 8 µg/mL | 4 µg/mL (≈ 8.36 µM) | 0.253 h | 0.912 h | 138.4 mL/min/g | CLH [20]: 38.4 mL/min/g; Fh at 1 h, 0.1 µM [21]: 24.3%; Fh at 1 h, 0.1 µM [22]: 33.8%; AUC(0-inf) [23]: 983 ng·h/mL; half-life [24]: 2.7 h; MRT [25]: 2.1 h; clearance [26]: 71.5 mL/min/kg; Vd [27]: 9.3 L/kg
